Experimental findings from ChEMBL document CHEMBL4130377 (Eur J Med Chem, 2017) are described below.

Calls of active or inactive are those of the source. No cut-off for these calls is given here.

The subject of test [1] is Mus musculus. Description: Body weight lowering effect in ICR mouse assessed as cumulative changes in body weight at 1000 nmol/kg, ip administered every other day for 2 weeks. The test is classed as functional, organism-based.
In test [2] the test system is Mus musculus. Description: Anorectic activity in overnight fasted ICR mouse assessed as reduction in cumulative food intake at 1000 nmol/kg, ip measured at 2 hrs post dose. The test is classed as functional, organism-based. In short, it runs like this:
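Male ICR mice, 9 weeks old, […], then given a single i.p. dose of 1000 nmol/kg in 0.9% saline; saline-injected controls. Mice were returned to home cages with preweighed food, which was reweighed at 0.5, 1, 2, 4, 8 and 24 h. Readout is cumulative food intake, n=6-8 per group.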

Test [3] deals with Mus musculus. Description: Anorectic activity in overnight fasted ICR mouse assessed as reduction in cumulative food intake at 1000 nmol/kg, ip measured at <2 hrs post dose. The format is functional, organism-based.
In test [4] the test system is Mus musculus. Description: Antiobesity activity in diet-induced obese C57Bl/6 mouse model assessed as plasma insulin level at 3.48 mg/kg, ip administered every other day for 30 days by ELISA (reference value: 13.33 +/- […]). The test is classed as functional, organism-based. In general terms: In an ELISA, binding on a coated surface is turned into a signal by an enzyme label.

For test [5], the system named is Mus musculus. Description: Antiobesity activity in diet-induced obese C57Bl/6 mouse model assessed as serum leptin level at 3.48 mg/kg, ip administered every other day for 30 days by ELISA (reference value: 1.9 +/- 0.07 ng/ml). The test is classed as functional, organism-based. In short, it runs like this: (§1)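 Male C57Bl/6 mice were fed high-fat diet (60% kcal fat) for 12 weeks; DIO mice were ~38 g at 20 weeks. Dosing was i.p. (10 mL/kg in 0.9% saline) every other day at 9 am for 30 days, with saline controls and low-fat-diet lean mice for reference. Insulin, leptin and adiponectin were measured at study end. n=6-8 per group, means ± SD.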

The subject of test [6] is Mus musculus. Description: Antiobesity activity in diet-induced obese C57Bl/6 mouse model assessed as serum adiponectin level at 3.48 mg/kg, ip administered every other day for 30 days by ELISA (reference value: 8.9 +/- 0.38 ug/ml). The test is classed as functional, organism-based. In short, it runs like this: as §1
Test [7] has as its system Mus musculus. The experiment in a line: Antiobesity activity in diet-induced obese C57Bl/6 mouse model assessed as plasma cholesterol level at 3.48 mg/kg, ip administered every other day for 30 days (reference value: 4.33 +/- […]). The test is classed as functional, organism-based.
The test system of test [8] is Mus musculus. Description: Antiobesity activity in diet-induced obese C57Bl/6 mouse model assessed as plasma triglyceride level at 3.48 mg/kg, ip administered every other day for 30 days (reference value: 0.84 +/- […]). The format is functional, organism-based.
For the next test, the target named is Glucagon receptor (Homo sapiens, UniProt P47871). Description: Agonist activity at human GCGR expressed in HEK293 cells assessed as increase in cAMP accumulation after 20 mins by HTRF assay. The test is classed as functional, cell-based.
In test [9] the test system is Mus musculus. The experiment in a line: Anorectic activity in overnight fasted ICR mouse assessed as reduction in cumulative food intake at 1000 nmol/kg, ip measured up to 8 hrs post dose.

Sequence of Glucagon receptor (P47871 whole entry): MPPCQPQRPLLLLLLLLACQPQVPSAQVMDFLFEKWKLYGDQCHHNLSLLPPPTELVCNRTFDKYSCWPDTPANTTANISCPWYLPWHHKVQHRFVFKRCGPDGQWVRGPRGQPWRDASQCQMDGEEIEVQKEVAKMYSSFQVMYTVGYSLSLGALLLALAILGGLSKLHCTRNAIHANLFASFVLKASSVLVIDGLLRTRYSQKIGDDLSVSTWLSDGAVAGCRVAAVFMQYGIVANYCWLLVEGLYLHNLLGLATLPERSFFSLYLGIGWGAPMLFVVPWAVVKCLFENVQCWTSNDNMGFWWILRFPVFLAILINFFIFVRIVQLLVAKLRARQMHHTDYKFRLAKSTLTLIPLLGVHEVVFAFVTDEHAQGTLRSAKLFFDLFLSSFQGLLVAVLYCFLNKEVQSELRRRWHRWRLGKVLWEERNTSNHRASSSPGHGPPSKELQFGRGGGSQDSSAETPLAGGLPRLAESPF

Turning to GLUCAGON, the outcome in the test with Mus musculus [1] and in the test on Mus musculus [2] was inactive. For the same compound, the outcome in the test with Mus musculus [3] was Active. Besides, the Activity worked out at 8.41 ng/mL in the test with Mus musculus [4]; 1.79 ng/mL in the test with Mus musculus [5]; 12.2 µg/mL in the test on Mus musculus [6]; 5.08 mmol/L with Mus musculus [7]; 1.19 mmol/L in the test on Mus musculus [8].
For the compound `CC[C@H](C)[C@H](NC(=O)[C@H](Cc1ccccc1)NC(=O)[C@H](CCC(=O)O)NC(=O)[C@H](CCCCN)NC(=O)[C@H](C)NC(=O)[C@H](C)NC(=O)[C@H](CCC(N)=O)NC(=O)CNC(=O)[C@H](CCC(=O)O)NC(=O)[C@H](CC(C)C)NC(=O)[C@H](Cc1ccc(O)cc1)NC(=O)[C@H](CO)NC(=O)[C@H](CO)NC(=O)[C@@H](NC(=O)[C@H](CC(=O)O)NC(=O)[C@H](CO)NC(=O)[C@@H](NC(=O)[C@H](Cc1ccccc1)NC(=O)[C@@H](NC(=O)CNC(=O)[C@H](CCC(=O)O)NC(=O)[C@H](C)NC(=O)[C@@H](N)Cc1c[nH]cn1)[C@@H](C)O)[C@@H](C)O)C(C)C)C(=O)N[C@@H](C)C(=O)N[C@@H](Cc1c[nH]c2ccccc12)C(=O)N[C@@H](CC(C)C)C(=O)N[C@H](C(=O)N[C@@H](CCCCN)C(=O)NCC(=O)N[C@@H](CCCN=C(N)N)C(=O)NCC(=O)O)C(C)C`, in the test on Mus musculus [1], the outcome was inactive. Moreover, at Glucagon receptor, the EC50 result is given as “Not Active”. In addition, in the test with Mus musculus [9], the outcome was Active.
